Laboratory results as given in ChEMBL document CHEMBL3763082, “Design and synthesis of novel hybrid sydnonimine and prodrug useful for glaucomatous optic neuropathy” (Bioorg Med Chem Lett, 2016).
Activity calls are given as the source filed them. The rule behind the calls is not given here.

Assays:
[1] = system: Rhesus monkey; assay: Suppression of elevated intraocular pressure in lasered monkey eye at 150 ug at 6 hrs; format: functional, Macaca mulatta
[2] = system: 661W; assay: Increase in number of mouse 661W cells at 10 to 50 uM after 24 hrs by MTT assay relative to vehicle control; format: functional, cell-based
Outline: (§1)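 About 3000 NTM5 trabecular meshwork cells or transformed 661 W photoreceptor cells seeded per well, exposed to 10, 50 or 100 μM for 24 h; vehicle DMEM/DMSO (1 mL/10 μL). Viability by MTT-type kit (tetrazolium reduced to formazan), absorbance 490 nm; eight biological replicates.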

[3] = Upregulation of SOD in H2O2-induced mouse 661W cells at 50 to 100 uM by Cayman's superoxide dismutase assay; format: functional
Outline: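 SOD activity in 661 W cells treated with test agent in combination with H2O2, vehicle DMEM plus DMSO; commercial kit detecting superoxide generated by xanthine oxidase/hypoxanthine with a tetrazolium salt, per manufacturer's instructions.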

[4] = Half life of compound in 0.5 M phosphate buffer at pH 7.4 at 25 degC by LC/MS analysis; format: physicochemical; details: for half-life: phosphate buffer; for t1/2: buffer
[5] = Half life of compound in 0.5 M phosphate buffer at pH 6.5 at 25 degC by LC/MS analysis; format: physicochemical; details: for half-life: phosphate buffer; for t1/2: buffer
[6] = Induction of nitric oxide release in 50 mM phosphate buffer at pH 7.4 after 10 mins by Greiss assay; format: physicochemical; details: pH 7.4, 10 min
[7] = Cytotoxicity against human NTM5 cells assessed as cell viability at 100 uM after 24 hrs by MTT assay; format: cell-based; outline: as §1
[8] = Cytotoxicity against mouse 661W cells assessed as cell viability at 100 uM after 24 hrs by MTT assay; format: cell-based; outline: as §1
[9] = Neuroprotective effect against H2O2-induced oxidative stress in mouse 661W cells assessed as cell viability at 50 to 100 uM by MTT assay relative to control; format: functional, cell-based

SMILES: O=[N+]([O-])OCC(CO[N+](=O)[O-])O[N+](=O)[O-] [NITROGLYCERIN]
- Activity [1]: 13%

SMILES: [NH-]c1c[n+](N2CCOCC2)no1
- Activity [2]: inactive
- Activity [3]: inactive

SMILES: N=c1c[n+](N2CCOCC2)[n-]o1 [LINSIDOMINE]
- half-life [4]: < 24 h
- half-life [5]: < 24 h
- Activity [6]: Active

SMILES: CC(OC(=O)[N-]c1c[n+](C2CC(C)(C)N(O)C(C)(C)C2)no1)OC(=O)C(C)(C)C (stereo not given)
- t1/2 [4]: 9.1 months
- t1/2 [5]: 15.3 months

SMILES: CC(OC(=O)[N-]c1c[n+](N2CCOCC2)no1)OC(=O)C(C)(C)C (stereo not given)
- t1/2 [4]: 9 months
- t1/2 [5]: 18 months

SMILES: CC1(C)CC([n+]2cc([NH-])on2)CC(C)(C)N1O.Cl
- half-life [4]: < 24 h
- half-life [5]: < 24 h
- Activity [7]: Non-toxic
- Activity [8]: Non-toxic
- Activity [2]: Active
- Activity [3]: Active
- Activity [6]: Active
- Activity [9]: Active

SMILES: CC1(C)CC(O)CC(C)(C)N1[O]
- Activity [2]: inactive

SMILES: CC1(C)CC(O[N+](=O)[O-])CC(C)(C)N1O
- Activity [1]: 20%
